In brackets after ≈: the same amount, converted by molar mass. Several values for one entry are separate records, joined by “and”; a condition that tells them apart may be missing. Identical values can stand only once.
Test system: L1210
Experiment: Tested in vitro for inhibitory activity against L1210 murine leukemia
Format: functional, cell-based
Conditions: Mus musculus
In short: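 L1210 suspension cells grown in McCoy's 5A with 10% horse serum, 10% CO2, 37 °C. Drug dissolved in water and added to 10^5 cells/tube at final 0.01, 0.1, 1 and 10 µg/mL.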

SMILES | IC50 [mg/L]
CN(C)CCNc1ccc(NCCN(C)C)c2c1C(=O)c1ccncc1C2=O | 0.006 (≈ 0.0157 µM)
O=C1c2ccncc2C(=O)c2c(NCCN3CCCC3)ccc(NCCN3CCCC3)c21 | 0.09 (≈ 0.208 µM)
O=C1c2ccncc2C(=O)c2c(NCCN3CCOCC3)ccc(NCCN3CCOCC3)c21 | 1.1 (≈ 2.36 µM)
Cl.NCCNc1ccc(NCCN)c2c1C(=O)c1ccncc1C2=O | 0.01
O=C1c2ccccc2C(=O)c2c(NCCNCCO)ccc(NCCNCCO)c21 [AMETANTRONE] | 0.03 (≈ 0.0727 µM)
O=C1c2c(O)ccc(O)c2C(=O)c2c(NCCNCCO)ccc(NCCNCCO)c21 [MITOXANTRONE] | 0.009 (≈ 0.0202 µM)

Test system: LoVo
Experiment: Tested in vitro for cytotoxic activity against Human colon Adenocarcinoma sensitive cell line (LoVo)
Format: functional, cell-based
Conditions: not given
In short: (§1)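 LoVo and doxorubicin-resistant LoVo/Dx colon cells grown in Ham's F12 with 10% fetal calf serum, glutamine, vitamins and Hepes at 37 °C. 2.5 × 10^5 cells/mL plated and preincubated 24 h, then exposed to drug for 144 h. MTT read-out at 570 nm. IC50 (µg/mL) derived; resistance index = IC50 resistant / IC50 sensitive line.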

SMILES | IC50 [mg/L]
CN(C)CCNc1ccc(NCCN(C)C)c2c1C(=O)c1ccncc1C2=O | 0.076 (≈ 0.199 µM)
O=C1c2ccncc2C(=O)c2c(NCCN3CCCC3)ccc(NCCN3CCCC3)c21 | 0.5 (≈ 1.15 µM)
O=C1c2ccncc2C(=O)c2c(NCCN3CCOCC3)ccc(NCCN3CCOCC3)c21 | 5.32 (≈ 11.4 µM)
O=C1c2ccccc2C(=O)c2c(NCCNCCO)ccc(NCCNCCO)c21 [AMETANTRONE] | 0.4 (≈ 0.97 µM)
O=C1c2c(O)ccc(O)c2C(=O)c2c(NCCNCCO)ccc(NCCNCCO)c21 [MITOXANTRONE] | 0.009 (≈ 0.0202 µM)

Test system: not listed separately
Experiment: (§2) The compound was tested for antitumor activity against P388 murine leukemia by measuring maximum tolerated dose
Format: ADME, organism-based
Conditions: mouse, in vivo; read-out: LD10
In short: (§3)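 CD2F1 mice were given 10^6 P388 cells iv, followed by iv treatment on days 1, 4 and 7 after transplantation. Mice were observed daily for toxicity and survival for 60 days. The value is the maximum tolerated dose, taken as LD10, or else the maximum dose administered.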

SMILES | MTD [mg/kg/day]
O=C1c2ccncc2C(=O)c2c(NCCN3CCCC3)ccc(NCCN3CCCC3)c21 | 60
O=C1c2ccncc2C(=O)c2c(NCCN3CCOCC3)ccc(NCCN3CCOCC3)c21 | 60
O=C1c2ccccc2C(=O)c2c(NCCNCCO)ccc(NCCNCCO)c21 [AMETANTRONE] | 58
O=C1c2c(O)ccc(O)c2C(=O)c2c(NCCNCCO)ccc(NCCNCCO)c21 [MITOXANTRONE] | 3

Species: Mus musculus
Experiment: as §2
Format: ADME, organism-based
Conditions: in vivo
In short: as §3

SMILES | maximum tolerated dose [mg/kg/day] | LD10
Cl.NCCNc1ccc(NCCN)c2c1C(=O)c1ccncc1C2=O | 27 | 
O=C1c2c(O)ccc(O)c2C(=O)c2c(NCCNCCO)ccc(NCCNCCO)c21 [MITOXANTRONE] |  | 2 mg/kg/day and 4 mg/kg/day

Test system: Mus musculus
Experiment: The compound was tested for antitumor activity against P388 murine leukemia at 18 (mg/kg/day) dose
Format: functional
Conditions: not given
In short: (§4)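 P388 cells kept by serial ip passage (10^5 cells) in DBA2 male mice. CD2F1 mice inoculated iv with 10^6 cells on day 0. Drug given iv on days 1, 4 and 7. Daily observation for toxicity and survival over 60 days. Median survival time per group, expressed as %T/C = MST treated/MST control × 100.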

SMILES | T/C [%]
Cl.NCCNc1ccc(NCCN)c2c1C(=O)c1ccncc1C2=O | 206

Test system: Mus musculus
Experiment: The compound was tested for antitumor activity against P388 murine leukemia at 22 (mg/kg/day) dose
Format: functional
Conditions: not given
In short: as §4

SMILES | T/C [%]
Cl.NCCNc1ccc(NCCN)c2c1C(=O)c1ccncc1C2=O | 250

Test system: Mus musculus
Experiment: The compound was tested for antitumor activity against P388 murine leukemia at 27 (mg/kg/day) dose
Format: functional
Conditions: not given
In short: as §4

SMILES | T/C [%]
Cl.NCCNc1ccc(NCCN)c2c1C(=O)c1ccncc1C2=O | 230

Test system: Mus musculus
Experiment: The compound was tested for antitumor activity against P388 murine leukemia at 40 (mg/kg/day) dose
Format: functional
Conditions: not given
In short: as §4

SMILES | T/C [%]
Cl.NCCNc1ccc(NCCN)c2c1C(=O)c1ccncc1C2=O | 128

Test system: Mus musculus
Experiment: The compound was tested for antitumor activity against P388 murine leukemia at 60 (mg/kg/day) dose
Format: functional
Conditions: not given
In short: as §4

SMILES | T/C [%]
Cl.NCCNc1ccc(NCCN)c2c1C(=O)c1ccncc1C2=O | 36

Test system: Mus musculus
Experiment: The compound was tested for antitumor activity against P388 murine leukemia at 8 (mg/kg/day) dose
Format: functional
Conditions: not given
In short: as §4

SMILES | T/C [%]
Cl.NCCNc1ccc(NCCN)c2c1C(=O)c1ccncc1C2=O | 162

Species: Mus musculus
Experiment: The compound was tested for antitumor activity against P388 murine leukemia by measuring median survival time of treated mice/median survival time of control x 100
Format: functional
Conditions: not given

SMILES | T/C [%]
O=C1c2c(O)ccc(O)c2C(=O)c2c(NCCNCCO)ccc(NCCNCCO)c21 [MITOXANTRONE] | 196

Test system: Mus musculus
Experiment: The compound was tested for antitumor activity against P388 murine leukemia at 60 (mg/kg/day) dose; 15/16 toxic deaths/total no of mice
Format: ADME, organism-based
Conditions: in vivo

SMILES | Toxic deaths
Cl.NCCNc1ccc(NCCN)c2c1C(=O)c1ccncc1C2=O | 15

Test system: Mus musculus
Experiment: The compound was tested for antitumor activity against P388 murine leukemia at 8(mg/kg/day) dose; 0/8 toxic deaths/total no of mice
Format: ADME, organism-based
Conditions: in vivo

SMILES | Toxic deaths
Cl.NCCNc1ccc(NCCN)c2c1C(=O)c1ccncc1C2=O | 0

Test system: P388
Experiment: Tested for antitumor activity against P388 murine leukemia
Format: functional, Mus musculus
Conditions: not given
In short: as §4

SMILES | T/C
O=C1c2ccncc2C(=O)c2c(NCCN3CCCC3)ccc(NCCN3CCCC3)c21 | 100%
O=C1c2ccncc2C(=O)c2c(NCCN3CCOCC3)ccc(NCCN3CCOCC3)c21 | 122%
O=C1c2ccccc2C(=O)c2c(NCCNCCO)ccc(NCCNCCO)c21 [AMETANTRONE] | 127%
O=C1c2c(O)ccc(O)c2C(=O)c2c(NCCNCCO)ccc(NCCNCCO)c21 [MITOXANTRONE] | 172% and 138%

Test system: Mus musculus
Experiment: The compound was tested for antitumor activity against P388 murine leukemia at 12 (mg/kg/day) dose
Format: functional
Conditions: not given
In short: as §4

SMILES | T/C [%]
Cl.NCCNc1ccc(NCCN)c2c1C(=O)c1ccncc1C2=O | 194

Test system: Mus musculus
Experiment: The compound was tested for antitumor activity against P388 murine leukemia at 18 (mg/kg/day) dose; 1/40 toxic deaths/total no of mice
Format: ADME, organism-based
Conditions: in vivo

SMILES | Toxic deaths
Cl.NCCNc1ccc(NCCN)c2c1C(=O)c1ccncc1C2=O | 1

Test system: Mus musculus
Experiment: The compound was tested for antitumor activity against P388 murine leukemia at 2 (mg/kg/day) dose; 0/82 -no. of toxic deaths/no. of mice
Format: ADME, organism-based
Conditions: in vivo

SMILES | Toxic deaths
O=C1c2c(O)ccc(O)c2C(=O)c2c(NCCNCCO)ccc(NCCNCCO)c21 [MITOXANTRONE] | 0

Test system: Mus musculus
Experiment: The compound was tested for antitumor activity against P388 murine leukemia at 27 (mg/kg/day) dose;7/55 toxic deaths/total no of mice
Format: ADME, organism-based
Conditions: in vivo

SMILES | Toxic deaths
Cl.NCCNc1ccc(NCCN)c2c1C(=O)c1ccncc1C2=O | 7

Test system: Mus musculus
Experiment: The compound was tested for antitumor activity against P388 murine leukemia at 3 (mg/kg/day) dose; 12/132 -no. of toxic deaths/no. of mice
Format: ADME, organism-based
Conditions: in vivo

SMILES | Toxic deaths
O=C1c2c(O)ccc(O)c2C(=O)c2c(NCCNCCO)ccc(NCCNCCO)c21 [MITOXANTRONE] | 12

Test system: Mus musculus
Experiment: The compound was tested for antitumor activity against P388 murine leukemia at 4 (mg/kg/day) dose; 43/48 -no. of toxic deaths/no. of mice
Format: ADME, organism-based
Conditions: in vivo

SMILES | Toxic deaths
O=C1c2c(O)ccc(O)c2C(=O)c2c(NCCNCCO)ccc(NCCNCCO)c21 [MITOXANTRONE] | 43

Test system: Mus musculus
Experiment: The compound was tested for antitumor activity against P388 murine leukemia at 40 (mg/kg/day) dose; 25/37 toxic deaths/total no of mice
Format: ADME, organism-based
Conditions: in vivo

SMILES | Toxic deaths
Cl.NCCNc1ccc(NCCN)c2c1C(=O)c1ccncc1C2=O | 25

Test system: not listed separately
Experiment: Resistance index is the ratio of IC50 of resistant cell line/IC50 of sensitive cell line
Format: functional
Conditions: not given
In short: as §1

SMILES | Ratio
CN(C)CCNc1ccc(NCCN(C)C)c2c1C(=O)c1ccncc1C2=O | 1.7
O=C1c2ccncc2C(=O)c2c(NCCN3CCCC3)ccc(NCCN3CCCC3)c21 | 1.4
O=C1c2ccncc2C(=O)c2c(NCCN3CCOCC3)ccc(NCCN3CCOCC3)c21 | 0.4
O=C1c2ccccc2C(=O)c2c(NCCNCCO)ccc(NCCNCCO)c21 [AMETANTRONE] | 87
O=C1c2c(O)ccc(O)c2C(=O)c2c(NCCNCCO)ccc(NCCNCCO)c21 [MITOXANTRONE] | 28

Test system: Mus musculus
Experiment: The compound was tested for antitumor activity against P388 murine leukemia at 22 (mg/kg/day) dose; 1/8 toxic deaths/total no of mice
Format: ADME, organism-based
Conditions: in vivo

SMILES | Toxic deaths
Cl.NCCNc1ccc(NCCN)c2c1C(=O)c1ccncc1C2=O | 1

Test system: LoVo/DX (Homo sapiens)
Experiment: Tested in vitro for cytotoxic activity against Doxorubicin resistant Human colon Adenocarcinoma cell line
Conditions: not given

SMILES | IC50 [mg/L]
CN(C)CCNc1ccc(NCCN(C)C)c2c1C(=O)c1ccncc1C2=O | 0.13 (≈ 0.341 µM)
O=C1c2ccncc2C(=O)c2c(NCCN3CCCC3)ccc(NCCN3CCCC3)c21 | 0.7 (≈ 1.61 µM)
O=C1c2ccncc2C(=O)c2c(NCCN3CCOCC3)ccc(NCCN3CCOCC3)c21 | 2.3 (≈ 4.94 µM)
O=C1c2ccccc2C(=O)c2c(NCCNCCO)ccc(NCCNCCO)c21 [AMETANTRONE] | 34.7 (≈ 84.1 µM)
O=C1c2c(O)ccc(O)c2C(=O)c2c(NCCNCCO)ccc(NCCNCCO)c21 [MITOXANTRONE] | 0.25 (≈ 0.562 µM)

Test system: Mus musculus
Experiment: The compound was tested for antitumor activity against P388 murine leukemia at 12(mg/kg/day) dose; 0/16 toxic deaths/total no of mice
Conditions: in vivo

SMILES | Toxic deaths
Cl.NCCNc1ccc(NCCN)c2c1C(=O)c1ccncc1C2=O | 0
